Experimental data published in ChEMBL document CHEMBL3593210, “Pentamidine analogs as inhibitors of [(3)H]MK-801 and [(3)H]ifenprodil binding to rat brain NMDA receptors” (Bioorg Med Chem, 2015).

These molecules were tested against Glutamate NMDA receptor (assay: Displacement of [3H]-MK-801 from rat cortical membranes NMDA receptor by beta counting analysis in absence of spermine).
Procedure, shortened: (§1)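 Membranes from rat frontoparietal cortex and hippocampus, prepared in 50 mM Tris acetate pH 7.0. 5 nM [3H]MK-801 was incubated with membranes (~1 mg wet tissue) for 3 h at 23 °C in 10 mM Tris acetate pH 7.0 with 10 µM glutamate and glycine, in triplicate, with or without 30 µM spermine. Compounds were tested at 3–4 concentrations. Nonspecific binding was set with 100 µM (S)-ketamine. Bound ligand was filtered and scintillation-counted. Spermine sensitivity = IC50 (with spermine)/IC50 (without).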

Structure (SMILES)	IC50 [µM]
N=C(NCCO)c1ccc(N2CCCN(c3ccc(/C(N)=N/CCO)cc3)CC2)cc1	9.44
N=C(N)c1ccc(N2CCN(c3ccc(C(=N)N)cc3)CC2)cc1	3.08
CN(CCNc1ccc(C(=N)N)cc1)c1ccc(C(=N)N)cc1	3.18
N=C(N)c1ccc(OCc2ccccc2COc2ccc(C(=N)N)cc2)cc1	1.46
CN(CCN(C)c1ccc(C(=N)N)cc1)c1ccc(C(=N)N)cc1	2.71
N=C(N)c1ccc(N2CCCN(c3ccc(C(=N)N)cc3)CC2)cc1	0.25
N=C(N)c1ccc(C(=O)NCCCCNC(=O)c2ccc(C(=N)N)cc2)cc1	> 1000
N=C(NC1CCCC1)c1ccc(N2CCCN(c3ccc(C(=N)NC4CCCC4)cc3)CC2)cc1	8.13
N=C(N)c1ccc(-c2ccc(-c3ccc(C(=N)N)s3)s2)s1	5.34
N=C(N)c1ccc(NCCCCCCCNc2ccc(C(=N)N)cc2)cc1	4.67
N=C(N)c1ccc(OCCCOc2ccc(C(=N)N)cc2)cc1 [PROPAMIDINE]	5.54
CCCNC(=N)c1ccc(N2CCN(c3ccc(C(=N)NCCC)cc3)CC2)cc1	15.9
CC(C)/N=C(/N)c1ccc(N2CCN(c3ccc(/C(N)=N\C(C)C)cc3)CC2)cc1	21.4
N=C(N)c1ccc(NCCCCCCNc2ccc(C(=N)N)cc2)cc1	4.37
N=C(N)c1ccc(NCCCCCCCCNc2ccc(C(=N)N)cc2)cc1	7.26
CC(C)/N=C(\N)c1ccc(N2CCCN(c3ccc(/C(N)=N/C(C)C)cc3)CC2)cc1	17.7

Structure (SMILES)	IC50 [µM]
N=C(N)c1ccc(NC(=O)CCCC(=O)Nc2ccc(C(=N)N)cc2)cc1	230
c1cc(N2CCN(c3ccc(C4=NCCCN4)cc3)CC2)ccc1C1=NCCCN1	23.8
N=C(NC1CC1)c1ccc(N2CCCN(c3ccc(C(=N)NC4CC4)cc3)CC2)cc1	11.2
N=C(N)c1ccc(COc2ccccc2OCc2ccc(C(=N)N)cc2)cc1	2.19
N=C(N)c1ccc(OCCCCOc2ccc(C(=N)N)cc2)cc1	17.7
NC(N)=NCCCCN=C(N)N [ARCAINE]	4.6
c1cc(N2CCN(c3ccc(C4=NCCN4)cc3)CC2)ccc1C1=NCCN1	6.43
N=C(N)c1ccc(-c2ccc(-c3nc4ccc(C(=N)N)cc4[nH]3)s2)cc1	3.21
N=C(N)c1ccc(C(=O)NCCCNC(=O)c2ccc(C(=N)N)cc2)cc1	> 1000
CC(C)(C)/N=C(\N)c1ccc(N2CCCN(c3ccc(/C(N)=N/C(C)(C)C)cc3)CC2)cc1	34.6
N=C(N)c1ccc(NC(=O)CCCCC(=O)Nc2ccc(C(=N)N)cc2)cc1	165
CC(C)NC(=N)c1ccc(NC(=O)c2cccc(C(=O)Nc3ccc(C(=N)NC(C)C)cc3)n2)cc1	6.94
N=C(N)c1ccc(NC(=O)c2cccc(C(=O)Nc3ccc(C(=N)N)cc3)n2)cc1	58.2
CCCC/N=C(/N)c1ccc(N2CCN(c3ccc(/C(N)=N\CCCC)cc3)CC2)cc1	10.3
N=C(N)c1ccc(NCCCNc2ccc(C(=N)N)cc2)cc1	10

Each molecule was assayed against Glutamate NMDA receptor (assay: Displacement of [3H]-MK-801 from rat cortical membranes NMDA receptor by beta counting analysis in presence of 30 uM spermine).
Procedure, shortened: as §1

Structure (SMILES)	IC50 [µM]
N=C(NCCO)c1ccc(N2CCCN(c3ccc(/C(N)=N/CCO)cc3)CC2)cc1	324
N=C(N)c1ccc(N2CCN(c3ccc(C(=N)N)cc3)CC2)cc1	70.7
CN(CCNc1ccc(C(=N)N)cc1)c1ccc(C(=N)N)cc1	85.3
N=C(N)c1ccc(OCc2ccccc2COc2ccc(C(=N)N)cc2)cc1	5.54
CN(CCN(C)c1ccc(C(=N)N)cc1)c1ccc(C(=N)N)cc1	54.5
N=C(N)c1ccc(N2CCCN(c3ccc(C(=N)N)cc3)CC2)cc1	5.47
N=C(N)c1ccc(C(=O)NCCCCNC(=O)c2ccc(C(=N)N)cc2)cc1	> 1000
N=C(NC1CCCC1)c1ccc(N2CCCN(c3ccc(C(=N)NC4CCCC4)cc3)CC2)cc1	85.7
N=C(N)c1ccc(-c2ccc(-c3ccc(C(=N)N)s3)s2)s1	6.76
N=C(N)c1ccc(NCCCCCCCNc2ccc(C(=N)N)cc2)cc1	25.4
CCCNC(=N)c1ccc(N2CCN(c3ccc(C(=N)NCCC)cc3)CC2)cc1	371
CC(C)/N=C(/N)c1ccc(N2CCN(c3ccc(/C(N)=N\C(C)C)cc3)CC2)cc1	544
N=C(N)c1ccc(NCCCCCCNc2ccc(C(=N)N)cc2)cc1	23.9
N=C(N)c1ccc(NCCCCCCCCNc2ccc(C(=N)N)cc2)cc1	31.1
CC(C)/N=C(\N)c1ccc(N2CCCN(c3ccc(/C(N)=N/C(C)C)cc3)CC2)cc1	389
N=C(N)c1ccc(NC(=O)CCCC(=O)Nc2ccc(C(=N)N)cc2)cc1	675
c1cc(N2CCN(c3ccc(C4=NCCCN4)cc3)CC2)ccc1C1=NCCCN1	264
N=C(NC1CC1)c1ccc(N2CCCN(c3ccc(C(=N)NC4CC4)cc3)CC2)cc1	212
N=C(N)c1ccc(COc2ccccc2OCc2ccc(C(=N)N)cc2)cc1	18.4
NC(N)=NCCCCN=C(N)N [ARCAINE]	196
c1cc(N2CCN(c3ccc(C4=NCCN4)cc3)CC2)ccc1C1=NCCN1	106
N=C(N)c1ccc(-c2ccc(-c3nc4ccc(C(=N)N)cc4[nH]3)s2)cc1	13.4
N=C(N)c1ccc(C(=O)NCCCNC(=O)c2ccc(C(=N)N)cc2)cc1	> 1000
CC(C)(C)/N=C(\N)c1ccc(N2CCCN(c3ccc(/C(N)=N/C(C)(C)C)cc3)CC2)cc1	562
N=C(N)c1ccc(NC(=O)CCCCC(=O)Nc2ccc(C(=N)N)cc2)cc1	437
CC(C)NC(=N)c1ccc(NC(=O)c2cccc(C(=O)Nc3ccc(C(=N)NC(C)C)cc3)n2)cc1	74.9
N=C(N)c1ccc(NC(=O)c2cccc(C(=O)Nc3ccc(C(=N)N)cc3)n2)cc1	70.9
CCCC/N=C(/N)c1ccc(N2CCN(c3ccc(/C(N)=N\CCCC)cc3)CC2)cc1	139
N=C(N)c1ccc(NCCCNc2ccc(C(=N)N)cc2)cc1	148

What follows are molecules tested against Glutamate NMDA receptor (Rattus norvegicus) (UniProt P35439+Q00959+Q00960+Q00961+Q62645+Q8VHN2+Q9R1M7) (assay: Ratio of IC50 for displacement of [3H]-MK-801 from rat cortical membranes NMDA receptor in presence of 30 uM spermine to IC50 for displacement of [3H]-MK-801 from rat cortical membranes NMDA receptor in absence of 30 spermine).
Procedure, shortened: as §1

Structure (SMILES)	Ratio IC50
N=C(NCCO)c1ccc(N2CCCN(c3ccc(/C(N)=N/CCO)cc3)CC2)cc1	35.7
N=C(N)c1ccc(N2CCN(c3ccc(C(=N)N)cc3)CC2)cc1	26.2
CN(CCNc1ccc(C(=N)N)cc1)c1ccc(C(=N)N)cc1	30.2
N=C(N)c1ccc(OCc2ccccc2COc2ccc(C(=N)N)cc2)cc1	4
CN(CCN(C)c1ccc(C(=N)N)cc1)c1ccc(C(=N)N)cc1	20.9
N=C(N)c1ccc(N2CCCN(c3ccc(C(=N)N)cc3)CC2)cc1	20.4
N=C(NC1CCCC1)c1ccc(N2CCCN(c3ccc(C(=N)NC4CCCC4)cc3)CC2)cc1	10.6
N=C(N)c1ccc(-c2ccc(-c3ccc(C(=N)N)s3)s2)s1	1.5
N=C(N)c1ccc(NCCCCCCCNc2ccc(C(=N)N)cc2)cc1	5.37
CCCNC(=N)c1ccc(N2CCN(c3ccc(C(=N)NCCC)cc3)CC2)cc1	21.8
CC(C)/N=C(/N)c1ccc(N2CCN(c3ccc(/C(N)=N\C(C)C)cc3)CC2)cc1	32.9
N=C(N)c1ccc(NCCCCCCNc2ccc(C(=N)N)cc2)cc1	5.26
N=C(N)c1ccc(NCCCCCCCCNc2ccc(C(=N)N)cc2)cc1	4.37
CC(C)/N=C(\N)c1ccc(N2CCCN(c3ccc(/C(N)=N/C(C)C)cc3)CC2)cc1	25.3
N=C(N)c1ccc(NC(=O)CCCC(=O)Nc2ccc(C(=N)N)cc2)cc1	2.81
c1cc(N2CCN(c3ccc(C4=NCCCN4)cc3)CC2)ccc1C1=NCCCN1	13.6
N=C(NC1CC1)c1ccc(N2CCCN(c3ccc(C(=N)NC4CC4)cc3)CC2)cc1	19.9
N=C(N)c1ccc(COc2ccccc2OCc2ccc(C(=N)N)cc2)cc1	10.1
c1cc(N2CCN(c3ccc(C4=NCCN4)cc3)CC2)ccc1C1=NCCN1	15.1
N=C(N)c1ccc(-c2ccc(-c3nc4ccc(C(=N)N)cc4[nH]3)s2)cc1	4.14
CC(C)(C)/N=C(\N)c1ccc(N2CCCN(c3ccc(/C(N)=N/C(C)(C)C)cc3)CC2)cc1	16.8
N=C(N)c1ccc(NC(=O)CCCCC(=O)Nc2ccc(C(=N)N)cc2)cc1	3.46
CC(C)NC(=N)c1ccc(NC(=O)c2cccc(C(=O)Nc3ccc(C(=N)NC(C)C)cc3)n2)cc1	10.8
N=C(N)c1ccc(NC(=O)c2cccc(C(=O)Nc3ccc(C(=N)N)cc3)n2)cc1	1.22
CCCC/N=C(/N)c1ccc(N2CCN(c3ccc(/C(N)=N\CCCC)cc3)CC2)cc1	16
N=C(N)c1ccc(NCCCNc2ccc(C(=N)N)cc2)cc1	17

What follows are molecules tested against Glutamate NMDA receptor (assay: Displacement of [3H]-ifenprodil from rat cortical membranes NMDA receptor by beta counting analysis in absence of spermine).

Structure (SMILES)	IC50 [µM]
N=C(N)c1ccc(N2CCN(c3ccc(C(=N)N)cc3)CC2)cc1	17
CN(CCNc1ccc(C(=N)N)cc1)c1ccc(C(=N)N)cc1	7.14
N=C(N)c1ccc(OCc2ccccc2COc2ccc(C(=N)N)cc2)cc1	1.42
CN(CCN(C)c1ccc(C(=N)N)cc1)c1ccc(C(=N)N)cc1	16.9
N=C(N)c1ccc(N2CCCN(c3ccc(C(=N)N)cc3)CC2)cc1	19.1
N=C(N)c1ccc(NC(=O)CCCC(=O)Nc2ccc(C(=N)N)cc2)cc1	54.5
N=C(N)c1ccc(COc2ccccc2OCc2ccc(C(=N)N)cc2)cc1	7.29
NC(N)=NCCCCN=C(N)N [ARCAINE]	24.4
CC(C)NC(=N)c1ccc(NC(=O)c2cccc(C(=O)Nc3ccc(C(=N)NC(C)C)cc3)n2)cc1	49.4
N=C(N)c1ccc(NC(=O)c2cccc(C(=O)Nc3ccc(C(=N)N)cc3)n2)cc1	> 100
N=C(N)c1ccc(NCCCNc2ccc(C(=N)N)cc2)cc1	77.7
